Source: ChEMBL document CHEMBL1133137, “Synthesis and biological effects of a new series of 2-amino-3-benzoylthiophenes as allosteric enhancers of A1-adenosine receptor” (Bioorg Med Chem Lett, 2000)

biological target: T1, Adenosine receptor A1 (Homo sapiens) (UniProt P30542); assay: The compound was tested for its percentage of response to 10 uM of PD-81723 on CHO cells expressing the cloned human A1-adenosine receptor at 0.1 uM concentration; change of less than 5% of allosteric enhancement.; format: functional, cell-based
T1 sequence (whole entry): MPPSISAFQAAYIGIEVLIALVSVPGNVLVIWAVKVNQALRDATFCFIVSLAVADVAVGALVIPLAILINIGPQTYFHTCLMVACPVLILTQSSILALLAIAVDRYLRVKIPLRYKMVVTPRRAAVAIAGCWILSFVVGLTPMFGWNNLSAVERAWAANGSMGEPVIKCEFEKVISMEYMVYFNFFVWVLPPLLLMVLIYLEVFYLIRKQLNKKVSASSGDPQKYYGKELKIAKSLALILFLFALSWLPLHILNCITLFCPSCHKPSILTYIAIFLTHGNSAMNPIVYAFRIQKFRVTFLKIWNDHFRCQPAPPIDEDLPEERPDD
Outline: (§1)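 CHO cells stably expressing recombinant human A1 receptors (~8000 fmol/mg protein), thawed from low-passage frozen stocks, grown to confluence over 48–72 h in Ham's F-12 with 10% FBS and G-418. Test compound incubated 6 min at 36 °C with 0.05–0.1 nM CPA. Reaction stopped with HCl (final 50 mM). cAMP in acid extracts measured by radioimmunoassay. Reduction normalized to the response to 10 μM PD 81,723.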

Structure (SMILES) | Response
Nc1sc2c(c1C(=O)c1ccc(Br)cc1)CCNC2 | < 5%

biological target: T1, Adenosine receptor A1 (Homo sapiens); assay: The compound was tested for its percentage of response to 10 uM of PD-81723 on CHO cells expressing the cloned human A1-adenosine receptor at 10 uM; An increase of cAmp content of cells; format: functional, cell-based; outline: as §1

Structure (SMILES) | Response
Nc1sc2c(c1C(=O)c1ccc(Br)cc1)CCN(C(=O)OCc1ccccc1)C2 | Increased cAMP

biological target: T1, Adenosine receptor A1 (Homo sapiens); assay: The compound was tested for its percentage of response to 10 uM of PD-81723 on CHO cells expressing the cloned human A1-adenosine receptor at 1 uM; change of less than 5% of allosteric enhancement.; format: functional, cell-based; outline: as §1

Structure (SMILES) | Response
Nc1sc2c(c1C(=O)c1ccc(Cl)cc1)CCC2 | < 5%

biological target: T1, Adenosine receptor A1 (Homo sapiens); assay: Percentage of response to 10 uM of PD-81723 on CHO cells expressing the cloned human A1-adenosine receptor at 1 uM; An increase of cAmp content of cells; format: functional, cell-based; outline: as §1

Structure (SMILES) | Response
Nc1sc2c(c1C(=O)c1ccc(Br)cc1)CCN(C(=O)OCc1ccccc1)C2 | Increased cAMP
CCOC(=O)CN1CCc2c(sc(N)c2C(=O)c2ccccc2)C1 | Increased cAMP
Nc1sc2c(c1C(=O)c1ccc(Cl)cc1)CCN(C(=O)OCc1ccccc1)C2 | Increased cAMP
CCOC(=O)CN1CCc2c(sc(N)c2C(=O)c2ccc(Cl)cc2)C1 | Increased cAMP
Nc1sc2c(c1C(=O)c1ccc(Cl)cc1)CCN(CCc1ccc([N+](=O)[O-])cc1)C2 | Increased cAMP
Nc1sc2c(c1C(=O)c1ccc(I)cc1)CCC2 | Increased cAMP
Nc1sc2c(c1C(=O)c1ccc(F)cc1)CCN(C(=O)OCc1ccccc1)C2 | Increased cAMP
Cc1sc(N)c(C(=O)c2ccccc2)c1C | Increased cAMP
Nc1sc2c(c1C(=O)c1ccccc1)CCN(C(=O)OCc1ccccc1)C2 | Increased cAMP
Nc1sc2c(c1C(=O)c1ccc(Cl)cc1)CCN(Cc1ccccc1)C2 | Increased cAMP
Cc1ccc(S(=O)(=O)N2CCc3c(sc(N)c3C(=O)c3ccccc3)C2)cc1 | Increased cAMP

biological target: T1, Adenosine receptor A1 (Homo sapiens); assay: Percentage of response to 10 uM of PD-81723 on CHO cells expressing the cloned human A1-adenosine receptor at 0.1 uM; format: functional, cell-based; outline: as §1

Structure (SMILES) | Response
Nc1sc2c(c1C(=O)c1ccc(-c3ccccc3)cc1)CCNC2 | < 5%
Nc1sc2c(c1C(=O)c1ccc(I)cc1)CCNC2 | < 5%
Nc1sc2c(c1C(=O)c1ccc(I)cc1)CCN(C(=O)OCc1ccccc1)C2 | < 5%
Nc1sc2c(c1C(=O)c1ccc(F)cc1)CCN(C(=O)OCc1ccccc1)C2 | < 5%
Nc1sc2c(c1C(=O)c1cccc(C(F)(F)F)c1)CCN(CCc1ccccc1)C2 | < 5%
Nc1sc2c(c1C(=O)c1ccc(Cl)cc1)CCN(Cc1ccccc1)C2 | < 5%

biological target: T1, Adenosine receptor A1 (Homo sapiens); assay: Percentage of response to 10 uM of PD-81723 on CHO cells expressing the cloned human A1-adenosine receptor at 10 uM; An increase of cAmp content of cells; format: functional, cell-based; outline: as §1

Structure (SMILES) | Response
Nc1sc2c(c1C(=O)c1ccc(-c3ccccc3)cc1)CCNC2 | Increased cAMP
CCOC(=O)CN1CCc2c(sc(N)c2C(=O)c2ccccc2)C1 | Increased cAMP
Nc1sc2c(c1C(=O)c1ccc(Cl)cc1)CCN(C(=O)OCc1ccccc1)C2 | Increased cAMP
CCOC(=O)CN1CCc2c(sc(N)c2C(=O)c2ccc(Cl)cc2)C1 | Increased cAMP
Nc1sc2c(c1C(=O)c1ccc(Cl)cc1)CCN(CCc1ccc([N+](=O)[O-])cc1)C2 | Increased cAMP
Nc1sc2c(c1C(=O)c1ccc(F)cc1)CCN(C(=O)OCc1ccccc1)C2 | Increased cAMP
Nc1sc2c(c1C(=O)c1ccc(Cl)cc1)CCN(CCc1ccccc1)C2 | Increased cAMP
Nc1sc2c(c1C(=O)c1ccccc1)CCN(C(=O)OCc1ccccc1)C2 | Increased cAMP
Nc1sc2c(c1C(=O)c1ccc(Cl)cc1)CCN(Cc1ccccc1)C2 | Increased cAMP
Cc1ccc(S(=O)(=O)N2CCc3c(sc(N)c3C(=O)c3ccccc3)C2)cc1 | Increased cAMP

biological target: T1, Adenosine receptor A1 (Homo sapiens); assay: Percent response to 10 uM PD-81723 on CHO cells expressing human A1-adenosine receptor at 0.1 uM; An increase of cAmp content of cells; format: functional, cell-based; outline: as §1

Structure (SMILES) | Response
CCOC(=O)CN1CCc2c(sc(N)c2C(=O)c2ccccc2)C1 | Increased cAMP
Nc1sc2c(c1C(=O)c1ccc(Cl)cc1)CCC2 | Increased cAMP
Nc1sc2c(c1C(=O)c1ccc(Cl)cc1)CCN(CCc1ccc([N+](=O)[O-])cc1)C2 | Increased cAMP
Nc1sc2c(c1C(=O)c1ccccc1)CCN(CCc1ccc([N+](=O)[O-])cc1)C2 | Increased cAMP
Nc1sc2c(c1C(=O)c1ccc(I)cc1)CCC2 | Increased cAMP
Nc1sc2c(c1C(=O)c1ccccc1)CCN(C(=O)OCc1ccccc1)C2 | Increased cAMP
Cc1ccc(S(=O)(=O)N2CCc3c(sc(N)c3C(=O)c3ccccc3)C2)cc1 | Increased cAMP

biological target: T1, Adenosine receptor A1 (Homo sapiens); assay: Percentage of response to 10 uM of PD-81723 on CHO cells expressing the cloned human A1-adenosine receptor at 1 uM concentration; format: functional, cell-based; outline: as §1

Structure (SMILES) | Response
Nc1sc2c(c1C(=O)c1ccccc1)CCN(CCc1ccc([N+](=O)[O-])cc1)C2 | 13%
Nc1sc2c(c1C(=O)c1ccccc1)CCCCC2 | 29%
Nc1sc2c(c1C(=O)c1ccc(Cl)cc1)CCN(CCc1ccccc1)C2 | 32%
Nc1sc2c(c1C(=O)c1ccc(-c3ccccc3)cc1)CCN(C(=O)OCc1ccccc1)C2 | 6%

biological target: T1, Adenosine receptor A1 (Homo sapiens); assay: The compound was tested for its percentage of response to 10 uM of PD-81723 on CHO cells expressing the cloned human A1-adenosine receptor at 10 uM concentration; An increase of cAmp content of cells; format: functional, cell-based; outline: as §1

Structure (SMILES) | Response
Nc1sc2c(c1C(=O)c1cccc(C(F)(F)F)c1)CCN(CCc1ccccc1)C2 | Increased cAMP

biological target: T1, Adenosine receptor A1 (Homo sapiens); assay: The compound was tested for its percentage of response to 10 uM of PD-81723 on CHO cells expressing the cloned human A1-adenosine receptor at 1 uM concentration; change of less than 5% of allosteric enhancement.; format: functional, cell-based; outline: as §1

Structure (SMILES) | Response
Nc1sc2c(c1C(=O)c1ccc(-c3ccccc3)cc1)CCNC2 | < 5%
Nc1sc2c(c1C(=O)c1ccc(I)cc1)CCNC2 | < 5%
Nc1sc2c(c1C(=O)c1ccccc1)SCC2 | < 5%
Nc1sc2c(c1C(=O)c1ccc(I)cc1)CCN(C(=O)OCc1ccccc1)C2 | < 5%
Nc1sc2c(c1C(=O)c1cccc(C(F)(F)F)c1)CCN(CCc1ccccc1)C2 | < 5%
Nc1sc2c(c1C(=O)c1ccc(Br)cc1)CCNC2 | < 5%

biological target: T1, Adenosine receptor A1 (Homo sapiens); assay: The compound was tested for its percentage of response to 10 uM of PD-81723 on CHO cells expressing the cloned human A1-adenosine receptor at 0.1 uM; An increase of cAmp content of cells; format: functional, cell-based; outline: as §1

Structure (SMILES) | Response
Nc1sc2c(c1C(=O)c1ccc(Br)cc1)CCN(C(=O)OCc1ccccc1)C2 | Increased cAMP

biological target: T1, Adenosine receptor A1 (Homo sapiens); assay: Percentage of response to 10 uM of PD-81723 on CHO cells expressing the cloned human A1-adenosine receptor at 10 uM concentration; format: functional, cell-based; outline: as §1

Structure (SMILES) | Response
Nc1sc2c(c1C(=O)c1ccccc1)SCC2 | 68%
Nc1sc2c(c1C(=O)c1ccccc1)CCN(CCc1ccc([N+](=O)[O-])cc1)C2 | 31%
Cc1sc(N)c(C(=O)c2ccccc2)c1C | 19%
Nc1sc2c(c1C(=O)c1ccccc1)CCCCC2 | 54%

biological target: T1, Adenosine receptor A1 (Homo sapiens); assay: Percentage of response to 10 uM of PD-81723 on CHO cells expressing the cloned human A1-adenosine receptor at 0.1 uM concentration; format: functional, cell-based; outline: as §1

Structure (SMILES) | Response
CCOC(=O)CN1CCc2c(sc(N)c2C(=O)c2ccc(Cl)cc2)C1 | 10%
Nc1sc2c(c1C(=O)c1ccc(Cl)cc1)CCN(CCc1ccccc1)C2 | 58%
Nc1sc2c(c1C(=O)c1ccc(-c3ccccc3)cc1)CCN(C(=O)OCc1ccccc1)C2 | 14%

biological target: T1, Adenosine receptor A1 (Homo sapiens); assay: The compound was tested for its percentage of response to 10 uM of PD-81723 on CHO cells expressing the cloned human A1-adenosine receptor at 10 uM concentration; change of less than 5% of allosteric enhancement.; format: functional, cell-based; outline: as §1

Structure (SMILES) | Response
Nc1sc2c(c1C(=O)c1ccc(I)cc1)CCNC2 | < 5%
Nc1sc2c(c1C(=O)c1ccc(I)cc1)CCN(C(=O)OCc1ccccc1)C2 | < 5%
Nc1sc2c(c1C(=O)c1ccc(Cl)cc1)CCC2 | < 5%
Nc1sc2c(c1C(=O)c1ccc(Br)cc1)CCNC2 | < 5%
Nc1sc2c(c1C(=O)c1ccc(-c3ccccc3)cc1)CCN(C(=O)OCc1ccccc1)C2 | < 5%

biological target: T1, Adenosine receptor A1 (Homo sapiens); assay: The compound was tested for its percentage of response to 10 uM of PD-81723 on CHO cells expressing the cloned human A1-adenosine receptor at 0.1 uM concentration; change of less than 5% of allosteric enhancement; format: functional, cell-based; outline: as §1

Structure (SMILES) | Response
Cc1sc(N)c(C(=O)c2ccccc2)c1C | < 5%

biological target: T1, Adenosine receptor A1 (Homo sapiens); assay: The compound was tested for its percentage of response to 10 uM of PD-81723 on CHO cells expressing the cloned human A1-adenosine receptor at 10 uM; change of less than 5% of allosteric enhancement.; format: functional, cell-based; outline: as §1

Structure (SMILES) | Response
Nc1sc2c(c1C(=O)c1ccc(I)cc1)CCC2 | < 5%

biological target: T1, Adenosine receptor A1 (Homo sapiens); assay: The compound was tested for its percentage of response to 10 uM of PD-81723 on CHO cells expressing the cloned human A1-adenosine receptor at 0.1 uM concentration; An increase of cAmp content of cells; format: functional, cell-based; outline: as §1

Structure (SMILES) | Response
Nc1sc2c(c1C(=O)c1ccccc1)SCC2 | Increased cAMP
Nc1sc2c(c1C(=O)c1ccccc1)CCCCC2 | Increased cAMP

biological target: T1, Adenosine receptor A1 (Homo sapiens); assay: The compound was tested for its percentage of response to 10 uM of PD-81723 on CHO cells expressing the cloned human A1-adenosine receptor at 10 uM; format: functional, cell-based; outline: as §1

Structure (SMILES) | Response
Nc1sc2c(c1C(=O)c1ccc(Cl)cc1)CCN(CCc1ccc([N+](=O)[O-])cc1)C2 | 31%

biological target: T1, Adenosine receptor A1 (Homo sapiens); assay: The compound was tested for its percentage of response to 10 uM of PD-81723 on CHO cells expressing the cloned human A1-adenosine receptor at 1 uM; format: functional, cell-based; outline: as §1

Structure (SMILES) | Response
Nc1sc2c(c1C(=O)c1ccc(Cl)cc1)CCN(CCc1ccc([N+](=O)[O-])cc1)C2 | 13%

biological target: T1, Adenosine receptor A1 (Homo sapiens); assay: The compound was tested for its percentage of response to 10 uM of PD-81723 on CHO cells expressing the cloned human A1-adenosine receptor at 0.1; change of less than 5% of allosteric enhancement.; format: functional, cell-based; outline: as §1

Structure (SMILES) | Response
Nc1sc2c(c1C(=O)c1ccc(Cl)cc1)CCN(C(=O)OCc1ccccc1)C2 | < 5%
